From ChEMBL document CHEMBL4725431, “Harmaline Analogs as Substrate-Selective Cyclooxygenase-2 Inhibitors” (ACS Med Chem Lett, 2020)

Assays:
[1] = target: T1, Prostaglandin G/H synthase 1 (Ovis aries, UniProt P05979); assay: Inhibition of ovine COX1 using [1-14C]AA as substrate preincubated for 20 mins followed by substrate addition and measured for 30 sec by thin layer chromatography analysis
T1 sequence (P05979 whole entry): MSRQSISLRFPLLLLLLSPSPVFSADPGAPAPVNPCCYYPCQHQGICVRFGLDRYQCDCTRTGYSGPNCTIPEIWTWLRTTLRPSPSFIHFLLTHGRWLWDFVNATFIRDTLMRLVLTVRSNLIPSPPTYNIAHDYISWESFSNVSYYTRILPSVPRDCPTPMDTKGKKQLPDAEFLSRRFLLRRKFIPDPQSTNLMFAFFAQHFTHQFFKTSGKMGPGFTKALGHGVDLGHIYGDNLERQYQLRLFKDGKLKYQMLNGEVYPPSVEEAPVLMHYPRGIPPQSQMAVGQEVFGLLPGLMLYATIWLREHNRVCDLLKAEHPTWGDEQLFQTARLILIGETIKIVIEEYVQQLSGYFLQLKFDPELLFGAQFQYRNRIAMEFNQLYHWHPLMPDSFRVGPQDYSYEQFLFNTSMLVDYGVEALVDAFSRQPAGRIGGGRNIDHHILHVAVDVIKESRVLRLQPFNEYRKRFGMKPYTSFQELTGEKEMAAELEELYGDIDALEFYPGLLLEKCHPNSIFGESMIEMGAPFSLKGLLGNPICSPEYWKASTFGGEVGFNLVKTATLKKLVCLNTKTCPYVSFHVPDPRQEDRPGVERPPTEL
Procedure, shortened: (§1)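 Purified enzyme (murine COX-2 at 63 nM, ovine COX-1 at 22.5 nM), hematin-reconstituted, in 100 mM Tris-HCl pH 8.0 with 500 μM phenol. Several inhibitor concentrations or DMSO vehicle preincubated 20 min, then [1-14C]AA 5 μM added at 37 °C for 30 s. Stopped by ether/methanol/citrate pH 4.0 extraction. Radiolabelled PGs separated on TLC and quantified by radioactivity scanning. Run in triplicate.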

[2] = target: T2, Prostaglandin G/H synthase 2 (Mus musculus, UniProt Q05769); assay: Inhibition of mouse COX2 using 2-arachidonylglycerol as substrate preincubated for 3 mins followed by substrate addition and measured for 30 sec by LC/MS analysis
T2 sequence (Q05769 whole entry): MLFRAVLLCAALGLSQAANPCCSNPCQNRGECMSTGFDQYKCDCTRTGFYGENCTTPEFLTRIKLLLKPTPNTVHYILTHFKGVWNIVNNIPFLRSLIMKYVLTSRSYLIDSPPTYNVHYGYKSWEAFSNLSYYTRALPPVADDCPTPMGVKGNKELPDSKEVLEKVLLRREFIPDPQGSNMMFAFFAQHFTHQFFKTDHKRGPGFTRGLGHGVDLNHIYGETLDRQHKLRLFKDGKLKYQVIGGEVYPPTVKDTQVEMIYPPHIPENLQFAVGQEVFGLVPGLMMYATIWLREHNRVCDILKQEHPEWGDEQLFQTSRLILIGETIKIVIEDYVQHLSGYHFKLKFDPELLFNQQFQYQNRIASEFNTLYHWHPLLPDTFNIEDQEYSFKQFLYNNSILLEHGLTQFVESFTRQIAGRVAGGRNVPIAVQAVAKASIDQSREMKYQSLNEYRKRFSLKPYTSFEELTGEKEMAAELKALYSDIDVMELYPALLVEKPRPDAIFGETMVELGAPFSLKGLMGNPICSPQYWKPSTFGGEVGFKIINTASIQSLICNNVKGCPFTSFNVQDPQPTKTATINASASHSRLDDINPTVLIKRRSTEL
Procedure, shortened: (§2)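 Purified murine COX-2 (40 nM in footnote; 50 nM in methods) with 100 nM heme and 1 μM PPHP in 50 mM Tris-HCl pH 8.0, 0.5 mM phenol, 5% DMSO final. Five inhibitor concentrations up to 1 μM plus solvent control. Substrate (AA or 2-AG, 5 μM) added at 37 °C for 30 s. Quenched with solvent containing PGE2-d4/PGE2G-d5. Products measured by LC-MS/MS SRM.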

[3] = target: T2, Prostaglandin G/H synthase 2; assay: Inhibition of mouse COX2 using [1-14C]AA as substrate preincubated for 20 mins followed by substrate addition and measured for 30 sec by thin layer chromatography analysis; procedure, shortened: as §1
[4] = target: T2, Prostaglandin G/H synthase 2; assay: Inhibition of mouse COX2 using arachidonic acid as substrate preincubated for 3 mins followed by substrate addition and measured for 30 sec by LC/MS analysis; procedure, shortened: as §2

Row | Structure (SMILES) | IC50 [1] [nM] | IC50 [2] [nM] | IC50 [3] [nM] | IC50 [4] [nM]
1 | COc1ccc2c(c1)c1c(n2Cc2ccc(Cl)cc2)C(C)=NCC1 | > 4000 | > 1000 | 2100 | > 1000
2 | COc1cccc2[nH]c3c(c12)CCN=C3C | > 4000 | > 1000 | > 4000 | > 1000
3 | COc1ccc2[nH]c3c(c2c1)CCN=C3C | > 4000 | > 1000 | > 4000 | > 1000
